High-throughput results as filed in PubChem BioAssay.
Rows were chosen to be rich in hits. Some 2.5% of all compounds tested hit in one or more screens of this group.
NR1D1 modulator = modulates human Rev-erb alpha binding to DNA; P20393; Rev-erbα–FITC-DNA binding, fluorescence polarization, 90 min; activity, % at 10 µM; hit rate 0.79% among 370,000;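 active = activity above about 14%, limit read from the data; passing the limit was not always enough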;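 note: 0% = DMSO wells with 35 nM protein and 100% = DMSO wells with 750 nM protein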
MC4R antagonist = blocks human MC4R cAMP signaling; MC4R-expressing cells, MTII-stimulated cAMP, LANCE TR-FRET; inhibition, % at 6.5 µM; hit rate 0.48% among 360,000; AID 540295;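 active = inhibition above its plate's cutoff, the mean of tested wells on that plate plus 3 SD, cut at about 29% in these data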;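 note: 0% = Melanotan II alone and 100% = Melanotan II plus saturating MCL0020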
Target sequence (P32245 whole entry, looked up): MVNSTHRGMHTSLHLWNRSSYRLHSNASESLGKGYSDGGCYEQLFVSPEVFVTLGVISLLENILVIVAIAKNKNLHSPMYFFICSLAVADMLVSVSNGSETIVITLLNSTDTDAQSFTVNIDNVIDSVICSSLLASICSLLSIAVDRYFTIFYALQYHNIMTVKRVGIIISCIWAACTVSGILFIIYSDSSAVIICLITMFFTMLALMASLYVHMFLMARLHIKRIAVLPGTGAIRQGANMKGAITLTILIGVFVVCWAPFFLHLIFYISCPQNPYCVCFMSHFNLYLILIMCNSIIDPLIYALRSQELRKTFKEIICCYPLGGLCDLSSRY
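System – human MC4R-expressing U2OS cells · Also added – Melanotan II · Dosing – one concentration, 6.5 µM nominal · Timing – 30-min compound, 1-h challenge, 1-h detection, room temperature · Measured by – Eu-cAMP/anti-cAMP TR-FRET, emission 671 nm · Replicates – singlicate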
PG9 binder = PG9 antibody binding by small molecule | AID 624416 | TR-FRET gp120-PG9 antibody binding | hit rate 0.43% among 360,000 | inhibition, % at 6.7 µM; in the data active = inhibition above about 8.5%
MC4R ag barr = human MC4R agonism via beta-arrestin; hit rate 0.98% among 360,000; activation, % at 8.9 µM; P32245; U2OS MC4R beta-arrestin complementation, luminescence; percent of melanotan II response, DMSO zero;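 active = activation above a per-plate cutoff, the mean activation of sample wells on that plate plus 3 SD, cut at about 8% in these data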
NTR1 agonist = NTR1 (human) agonism; P30989; NTR1-U2OS beta-arrestin-GFP spot imaging, agonist mode; activation, % at 20 µM; hit rate 0.17% among 330,000;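 active = activation at or above 40% of the spot to cytoplasm intensity ratio, with at least 20 cells analyzed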;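 note: 0% = DMSO without peptide and 100% = 100 nM NTR1 peptide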
Rev-erbA confirm = Rev-erb alpha (human) modulation, hit confirmation; shares compounds with NR1D1 modulator; Rev-erb alpha FITC-DNA binding, fluorescence polarization, 90 min; activation, % at 25 µM; hit rate 61% among 3,000;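 active = activation at or above a set limit, or at least 3 SD above the negative control mean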;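 note: 0% = 35 nM protein with DMSO and 100% = 750 nM protein high control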
RORg DNA counter = counter-screen for Rev-erb alpha modulators: RORgamma DNA binding. shares compounds with NR1D1 modulator. purified RORgamma protein-FITC-DNA binding, fluorescence polarization. IC50, µM. hit rate 8% among 910. AID 1259320;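 active = Compounds whose fitted half-maximal concentration for disrupting protein-DNA binding is below 10 micromolar; the record names Rev-erb in its text, so the target is in doubt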
* hit, by the source's call; i = inactive; . = no result shown.

SMILES | NR1D1 modulator | MC4R antagonist | PG9 binder | MC4R ag barr | NTR1 agonist | Rev-erbA confirm | others
COc1ccc(/C=N/NC(=O)CSc2nnc(CCCc3ccc(OC)c(C)c3)o2)cc1 | -0.7 | -0.9 | -1.8 | 3.9 | 3.5 | .
COc1ccc(-c2noc(COc3ccc4ccccc4c3Br)n2)cc1OC | 29.1* | 2.4 | 0.3 | -2.6 | 3.2 | 16.8*
O=C(CN1CCN(c2nc(-c3ccccc3)cs2)CC1)NNC(=O)c1ccc(Br)cc1 | 2.9 | 5.5 | -0.2 | 7.9 | 2.8 | .
CCOC(=O)[C@]12CCCC=C1N(Cc1ccc(OC)cc1)C(=O)[C@@H]2CC(=O)NCCCN1CCCC1=O | -5.2 | . | . | . | . | .
Cc1c(N=C2N=C(NC(=O)c3ccc(F)cc3)c3ccccc32)c(=O)n(-c2ccccc2)n1C | 92.1* | 8.4 | -0.2 | -0.3 | 6.2 | 50.8*
O=C1C(NC(=O)N2c3ccccc3C=Cc3ccccc32)CCCCN1Cc1cccc(C(F)(F)F)c1 (stereo not drawn) | -0.6 | . | . | . | . | .
O=C(CSc1nnc(-c2cccs2)n1-c1ccccc1)N1CCCc2ccccc21 | 109.7* | 0.8 | 3.4 | -3.2 | 3.9 | 100.7* | RORg DNA counter=i
CCCCN(CCCC)Cc1cc(=O)oc2cc(C)cc(C)c12 | 18.9* | . | -0.7 | . | . | -0.8
COc1ccc(-c2noc(C3CCCN(C(=O)Nc4cc(C)cc(C)c4)C3)n2)cc1 (stereo not drawn) | -2.6 | . | . | . | . | .
CCOC(=O)c1c(-c2ccc(-c3ccccc3)cc2)csc1NC(=O)c1cccc(N2C(=O)CCC2=O)c1 | 42.6* | 0.4 | -0.6 | -0.6 | 4.5 | 29.2*
CC(C)(C)c1ccc(S(=O)(=O)N2CCCC(C(=O)NCc3cccs3)C2)cc1 (stereo not drawn) | -2.6 | . | . | . | . | .
COc1ccc(CNC(=O)c2cc3ccccc3oc2=O)cc1 | -2.8 | 9.6 | -1.1 | -0.2 | 1.1 | .
CCC(C)[C@H](NC(=O)OC(C)(C)C)C(=O)N[C@@H](Cc1ccccc1)C(=O)OC (stereo partly drawn) | -1.2 | . | . | . | . | .
Cc1ccccc1CS(=O)(=O)Cc1ccc(C(=O)Nc2ccc(F)cc2)o1 | 1.8 | . | . | . | . | .
Cc1ccc(-c2c(C#N)c(N)n(-c3ccc(Cl)cc3)c(=O)c2C#N)cc1 | 37.8* | 2.6 | 2.1 | -2.0 | . | 29.3* | RORg DNA counter=>40
C=CCNC(=O)Cn1nnc(-c2ccc(-c3ccc(OC)cc3)cc2)n1 | 39.3* | 0.2 | 0.1 | 1.4 | 0.0 | 0.7
CC1c2[nH]c3ccccc3c2CCN1C(=O)Nc1ccccc1 (stereo not drawn) | -2.4 | -9.2 | -3.0 | 0.9 | -0.6 | .
COc1ccc(C(=O)Nc2ccc(NC(=O)c3cccc(OC)c3)cn2)cc1 | 18.4* | 4.0 | 7.2 | -0.6 | 2.4 | 14.4
CCOc1ncccc1C(=O)Nc1ncc(C)s1 | -12.6 | 3.8 | 0.0 | -1.6 | 0.3 | .
O=S(=O)(c1ccccc1)N1CCN(Cc2ccccc2)c2ccccc21 | 25.0* | 5.8 | -1.8 | -0.7 | . | 16.7*
COc1ccc(C(=O)Nc2ccccc2C(=O)NC(Cc2ccc(O)cc2)C(=O)NNC(=O)c2ccccc2Cl)cc1 (stereo not drawn) | 24.2* | 15.3 | 6.6 | -1.1 | 2.4 | 18.6*
COc1cc(SC)ccc1C(=O)Nc1ccc(S(=O)(=O)N2CCCC2)cc1 | 57.2* | 5.8 | 1.7 | 6.0 | 2.0 | 29.6*
COc1ccc(NC(=O)CCCCCN2C(=O)c3cccc([N+](=O)[O-])c3C2=O)c(OC)c1 | 0.9 | 15.7 | 0.1 | 0.3 | 0.0 | .
COc1ccc(C(=O)N2CCN(c3ncnc4c(-c5ccccc5)nsc34)CC2)cc1 | 0.0 | 24.6 | -0.1 | 2.4 | . | .
O=S1(=O)CC2c3ccc(F)cc3CN2CN1C1CCCC1 (stereo not drawn) | 2.7 | . | . | . | . | .
Clc1ccc(-c2cn(-c3nc4ccccc4s3)nn2)cc1 | 19.4* | . | 1.0 | . | . | 6.9
Cc1c(N2C(=O)/C(=C\c3ccc(N(C)C)cc3)N(C)C2=S)c(=O)n(-c2ccccc2)n1C | 25.4* | -9.2 | -18.5 | -4.4 | . | 20.4*
O=C(NCc1ccccc1)C(c1cc2ccccc2o1)n1c(=O)c(-c2ccccc2)nc2ccccc21 (stereo not drawn) | 46.9* | . | -2.0 | . | . | 28.0* | RORg DNA counter=>40
